Assay results as given in ChEMBL document CHEMBL4339184, “Discovery of deshydroxy bicalutamide derivatives as androgen receptor antagonists” (Eur J Med Chem, 2019).

Assays:
LNCaP [1] = experiment: Antiproliferative activity against human LNCAP cells assessed as reduction in cell viability after 96 hrs by MTT assay; type: functional, cell-based
In short: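 LNCaP cells in RPMI-1640 with 10% FCS, penicillin/streptomycin, 37°C, 5% CO2; seeded 4000 cells/well, adhered overnight. Medium replaced with fresh medium carrying nine half-log concentrations up to 100 μM (DMSO 1:100) or DMSO control, triplicate, 96 h. MTT, formazan dissolved in acidified isopropanol, A540; viability vs DMSO; absolute IC50 by non-linear regression, mean of three independent experiments.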

PC-3 = experiment: Antiproliferative activity against human PC3 cells assessed as reduction in cell viability after 96 hrs by MTT assay; type: functional, cell-based; details: PC-3, 96 h
In short: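 PC3 cells grown in DMEM with 10% FCS, seeded at 4000 cells/well, adhered overnight, then medium replaced with medium containing nine concentrations from 0.1 to 100 μM (1:100 dilution of DMSO stocks) or DMSO control, in triplicate, for 96 h. MTT read-out: formazan dissolved in acidified isopropanol, absorbance at 540 nm; viability normalised to DMSO; IC50 from triplicate means.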

[2] = molecular target: T1, Androgen receptor (Homo sapiens) (UniProt P10275); experiment: Antagonist activity at androgen receptor in human LNCAP cells assessed as reduction in PSA expression after 24 hrs by qPCR analysis; type: cell-based
T1 sequence (whole entry): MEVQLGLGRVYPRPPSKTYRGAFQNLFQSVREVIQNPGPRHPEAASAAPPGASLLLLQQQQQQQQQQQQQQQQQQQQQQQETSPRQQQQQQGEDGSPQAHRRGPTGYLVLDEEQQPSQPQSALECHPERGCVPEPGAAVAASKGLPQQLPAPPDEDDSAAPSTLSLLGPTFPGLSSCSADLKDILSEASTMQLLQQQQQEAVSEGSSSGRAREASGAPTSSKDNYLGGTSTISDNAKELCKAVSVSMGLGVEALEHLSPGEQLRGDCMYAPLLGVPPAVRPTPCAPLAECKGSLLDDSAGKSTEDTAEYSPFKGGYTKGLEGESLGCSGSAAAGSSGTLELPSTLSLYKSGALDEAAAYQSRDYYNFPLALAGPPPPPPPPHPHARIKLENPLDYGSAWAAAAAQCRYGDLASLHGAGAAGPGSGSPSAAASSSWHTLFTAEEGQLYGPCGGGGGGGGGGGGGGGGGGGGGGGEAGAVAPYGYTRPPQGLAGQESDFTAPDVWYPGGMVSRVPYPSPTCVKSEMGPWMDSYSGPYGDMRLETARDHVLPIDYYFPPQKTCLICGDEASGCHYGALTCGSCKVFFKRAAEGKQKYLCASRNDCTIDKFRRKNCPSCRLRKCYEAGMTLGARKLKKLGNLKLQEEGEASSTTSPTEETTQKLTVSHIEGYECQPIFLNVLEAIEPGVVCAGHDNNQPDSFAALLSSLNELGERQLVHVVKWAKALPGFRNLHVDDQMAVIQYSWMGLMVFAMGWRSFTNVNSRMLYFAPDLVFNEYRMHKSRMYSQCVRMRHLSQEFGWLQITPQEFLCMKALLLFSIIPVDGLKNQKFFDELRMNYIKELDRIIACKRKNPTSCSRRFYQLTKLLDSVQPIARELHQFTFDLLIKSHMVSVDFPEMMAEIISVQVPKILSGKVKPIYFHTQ
In short: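 LNCaP cells seeded in 6-well plates in RPMI and allowed 24 h to adhere, then exposed to 5, 10, 50 and 100 μM for 24 h; untreated and DMSO (1:100) wells as negative controls. RNA extracted with TRI-reagent, reverse-transcribed, qPCR run in triplicate for PSA with AR, GAPDH, RPL19 and β-actin as housekeeping genes; relative expression by ΔΔCT.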

VCaP = experiment: Antiproliferative activity against human VCaP cells assessed as reduction in cell viability after 96 hrs by MTS assay; type: functional, cell-based
In short: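 VCaP cells in DMEM with 10% FCS, exposed for 96 h in triplicate to nine concentrations from 0.1 to 100 μM or DMSO. Because adherence is poor, only half the medium was exchanged for medium carrying compound at a 1:50 dilution. Viability by MTS, absorbance at 490 nm after 1 and 2 h, normalised to DMSO; IC50 from triplicate means.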

LNCaP [3] = experiment: Potency index, ratio of IC50 for bicalutamide to IC50 for test compound for antiproliferative activity against human LNCAP cells incubated for 96 hrs by MTT assay; type: functional
LNCaP [4] = experiment: Potency index, ratio of IC50 for enzalutamide to IC50 for test compound for antiproliferative activity against human LNCAP cells incubated for 96 hrs by MTT assay; type: functional

Row | SMILES | IC50 (LNCaP [1]) | further results
1 | CC(CSc1cc(C(F)(F)F)cc(C(F)(F)F)c1)C(=O)Nc1ccc([N+](=O)[O-])cc1C(F)(F)F (racemic) | 43.7 µM | 
2 | CC(CSc1ccc(C(F)(F)F)cc1)C(=O)Nc1ccc([N+](=O)[O-])c(C(F)(F)F)c1 (racemic) | 4.41 µM | 
3 | CC(CS(=O)(=O)c1cc(C(F)(F)F)cc(C(F)(F)F)c1)C(=O)Nc1ccc(C#N)cc1C(F)(F)F (racemic) | 9.56 µM | 
4 | CC(CSc1cc(C(F)(F)F)cc(C(F)(F)F)c1)C(=O)Nc1ccc(C#N)cc1C(F)(F)F (racemic) | 4.57 µM | 
5 | CC(CSc1ccc(C(F)(F)F)cc1)C(=O)Nc1ccc([N+](=O)[O-])cc1C(F)(F)F (racemic) | 54.3 µM | 
6 | CC(CS(=O)(=O)c1ccc(C(F)(F)F)cc1)C(=O)Nc1ccc([N+](=O)[O-])c(C(F)(F)F)c1 (racemic) | 3.31 µM | 
7 | CC(CSc1cccc(OC(F)(F)F)c1)C(=O)Nc1ccc(C#N)c(C(F)(F)F)c1 (racemic) | 115 µM | 
8 | CC(CS(=O)(=O)c1ccc(F)cc1)C(=O)Nc1ccc([N+](=O)[O-])c(C(F)(F)F)c1 (racemic) | 2.67 µM | IC50 (PC-3): 112 µM; inhibition [2]: Dose-dependent effect; IC50 (VCaP): 8.21 µM
9 | CC(CS(=O)(=O)c1cc(C(F)(F)F)cc(C(F)(F)F)c1)C(=O)Nc1ccc([N+](=O)[O-])cc1C(F)(F)F (racemic) | 3.08 µM | 
10 | CC(CSc1cc(C(F)(F)F)cc(C(F)(F)F)c1)(Sc1cc(C(F)(F)F)cc(C(F)(F)F)c1)C(=O)Nc1ccc([N+](=O)[O-])cc1C(F)(F)F (racemic) | 0.43 µM | IC50 (PC-3): 0.91 µM; inhibition [2]: Dose-dependent effect; IC50 (VCaP): 0.18 µM; Ratio IC50 (LNCaP [3]): >40; Ratio IC50 (LNCaP [4]): >3
11 | CC(CS(=O)(=O)c1ccc(F)cc1)C(=O)Nc1ccc([N+](=O)[O-])cc1C(F)(F)F (racemic) | 4.05 µM | 
12 | CC(CS(=O)(=O)c1ccc(C(F)(F)F)cc1)C(=O)Nc1ccc(C#N)c(C(F)(F)F)c1 (racemic) | 58 µM | 
13 | CC(CSc1ccc(C(F)(F)F)cc1)(Sc1ccc(C(F)(F)F)cc1)C(=O)Nc1ccc(C#N)c(C(F)(F)F)c1 (racemic) | 1.68 µM | IC50 (PC-3): 5.45 µM; inhibition [2]: Dose-dependent effect; IC50 (VCaP): 0.13 µM
14 | CC(CSc1ccc(F)cc1)C(=O)Nc1ccc(C#N)c(C(F)(F)F)c1 (racemic) | 8.69 µM | 
15 | CC(CS(=O)(=O)c1ccc(F)cc1)C(=O)Nc1ccc(C#N)c(C(F)(F)F)c1 (racemic) | 115 µM | 
16 | CC(CS(=O)(=O)c1cc(C(F)(F)F)cc(C(F)(F)F)c1)C(=O)Nc1ccc(C#N)c(C(F)(F)F)c1 (racemic) | 6.16 µM | 
17 | CC(CS(=O)(=O)c1ccc(C(F)(F)F)cc1)C(=O)Nc1ccc([N+](=O)[O-])cc1C(F)(F)F (racemic) | 26.3 µM | 
18 | CC(CSc1ccc(F)cc1)C(=O)Nc1ccc([N+](=O)[O-])c(C(F)(F)F)c1 (racemic) | 27.2 µM | 
19 | CC(CS(=O)(=O)c1cccc(OC(F)(F)F)c1)C(=O)Nc1ccc(C#N)c(C(F)(F)F)c1 (racemic) | 13.2 µM | 
20 | CC(CS(=O)(=O)c1cc(C(F)(F)F)cc(C(F)(F)F)c1)C(=O)Nc1ccc([N+](=O)[O-])c(C(F)(F)F)c1 (racemic) | 12.2 µM | 
21 | CC(CSc1ccc(F)cc1)C(=O)Nc1ccc([N+](=O)[O-])cc1C(F)(F)F (racemic) | 43.2 µM | 
22 | CC(CS(=O)(=O)c1ccc(C(F)(F)F)cc1)C(=O)Nc1ccc(C#N)cc1C(F)(F)F (racemic) | 28.8 µM | 
23 | C[C@](O)(CS(=O)(=O)c1ccc(F)cc1)C(=O)Nc1ccc(C#N)c(C(F)(F)F)c1 [(R)-BICALUTAMIDE] | 20.4 µM | IC50 (PC-3): 92.6 µM; IC50 (VCaP): 5.96 µM
24 | CNC(=O)c1ccc(N2C(=S)N(c3ccc(C#N)c(C(F)(F)F)c3)C(=O)C2(C)C)cc1F [ENZALUTAMIDE] | 1.31 µM | IC50 (PC-3): 15.1 µM; IC50 (VCaP): 3.66 µM
